In paper PMC4094378 (European journal of medicinal chemistry, 2014):

How the values were obtained:
[1] = test system: SEM cells; assay: Cell growth inhibitory activity; assay type: cell-based, human; conditions: read-out: IC50 SEM; 72 h, MTT; mean ± SE
Procedure, shortened: (§1)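 Jurkat, CEM and SEM cells were grown in RPMI-1640, and HeLa, MCF-7, HT-29 and LoVo in DMEM, each with 10% FBS and penicillin/streptomycin. Wells got 8 × 10^3 cells and were preincubated 18 h at 37 °C in 5% CO2. Test compound from a 10 mM DMSO stock was diluted in medium (final DMSO ≤0.25%) and applied for 72 h. Read-out was MTT. IC50 is the concentration giving 50% inhibition of proliferation, from dose–response curves of ≥3 independent experiments, mean ± SE.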

[2] = test system: panel of seven human cancer cell lines; assay: Antiproliferative activity across the panel of seven cancer cell lines; assay type: cell-based; conditions: 4′-methoxy replaced by 4′-ethoxy
Procedure, shortened: as §1

[3] = test system: HT-29 cells; assay: Cell growth inhibitory activity; assay type: cell-based, human; conditions: read-out: IC50 HT-29; 72 h, MTT; mean ± SE
Procedure, shortened: as §1

[4] = test system: HeLa cells; assay: Cell growth inhibitory activity; assay type: cell-based, human; conditions: read-out: IC50 HeLa; 72 h, MTT; mean ± SE
Procedure, shortened: as §1

[5] = test system: LoVo cells; assay: Cell growth inhibitory activity; assay type: cell-based, human; conditions: read-out: IC50 LoVo; 72 h, MTT; mean ± SE
Procedure, shortened: as §1

[6] = test system: CEM cells; assay: Cell growth inhibitory activity; assay type: cell-based, human; conditions: read-out: IC50 CEM; 72 h, MTT; mean ± SE
Procedure, shortened: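 Human T-cell leukemia cells grown in RPMI-1640 with 10% FBS, penicillin G 115 units/mL and streptomycin 115 μg/mL. 8 × 10^3 cells/well were preincubated 18 h at 37 °C, 5% CO2, then exposed to graded compound concentrations in complete medium from 10 mM DMSO stocks (final DMSO ≤0.25%) for 72 h at 37 °C. Viability was read by MTT, and IC50 is the concentration inhibiting proliferation by 50%.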

[7] = test system: MCF-7 cells; assay: Cell growth inhibitory activity; assay type: cell-based, human; conditions: read-out: IC50 MCF-7; 72 h, MTT; mean ± SE
Procedure, shortened: as §1

[8] = test system: Jurkat cells; assay: Cell growth inhibitory activity; assay type: cell-based, human; conditions: read-out: IC50 Jurkat; 72 h, MTT; mean ± SE
Procedure, shortened: as §1

For “2-Bromo-N-(4-{(1E)-3-oxo-3-[(4-ethoxyphenyl)amino] prop-1-en-1-yl}phenyl)-acrylamide [4j]”, the IC50 [1] was 180 ± 40 nM, the “fold reduction in activity vs 4i” value [2] was 2–4 fold and the IC50 [3] was 3400 ± 300 nM. The IC50 [4] was 2000 ± 130 nM, the IC50 [5] was 850 ± 30 nM and the IC50 [6] was 98 ± 33 nM. The IC50 [7] was 5500 ± 1000 nM and the IC50 [8] was 930 ± 120 nM.
